Series [1] deals with T1, GABA A receptor alpha-5/beta-3/gamma-2 (Rattus norvegicus) (UniProt P18508+P19969+P63079). The series can be described thus: Agonist activity at rat GABAA alpha5beta3gamma2 receptor expressed in Xenopus oocytes assessed as stimulation of GABA-induced chloride current at 1 uM incubated 30 secs prior to GABA induction measured after 15 mins by two-electrode voltage clamp assay relative to control. It is filed as cell-based. The settings on record: Oocyte. Put shortly:
(§1)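 Rat GABAA β3 and γ2 cDNAs plus α1, α2, α3 or α5 cDNA injected into Xenopus oocytes; follicle layers removed 36 h later. Two-electrode recording with […]-filled electrodes; oocytes perfused with Ringer (90 mM NaCl, 5 mM HEPES pH 7.4, 1 mM MgCl2, KCl, CaCl2) switched to GABA at EC3 with drug (0.1% DMSO final). Mean ± SEM, 3–4 oocytes, ≥2 batches.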

In series [2] the target is T1, GABA A receptor alpha-5/beta-3/gamma-2 (Rattus norvegicus). Description: Agonist activity at rat GABAA alpha5beta3gamma2 receptor expressed in Xenopus oocytes assessed as stimulation of GABA-induced chloride current at 100 nM incubated 30 secs prior to GABA induction measured after 15 mins by two-electrode voltage clamp assay relative to control. Type of series: cell-based. The settings on record: Oocyte. A digest of the protocol:
as §1

For series [3], the target named is Gamma-aminobutyric acid receptor subunit alpha-3 (Rattus norvegicus) (UniProt P20236). The series can be described thus: Agonist activity at rat GABAA alpha3beta3gamma2 receptor expressed in Xenopus oocytes assessed as stimulation of GABA-induced chloride current at 1 uM incubated 30 secs prior to GABA induction measured after 15 mins by two-electrode voltage clamp assay relative to control. It is filed as cell-based. The settings on record: Oocyte. A digest of the protocol: as §1
In general terms: In two-electrode clamp one electrode senses voltage and the other passes current.

The target is the same in series [4]. Description: Agonist activity at rat GABAA alpha3beta3gamma2 receptor expressed in Xenopus oocytes assessed as stimulation of GABA-induced chloride current at 100 nM incubated 30 secs prior to GABA induction measured after 15 mins by two-electrode voltage clamp assay relative to control. It is filed as cell-based. The settings on record: Oocyte. Put shortly:
as §1

Series [5] has as its target T2, GABA A receptor alpha-2/beta-2/gamma-2 (Rattus norvegicus) (UniProt P18508+P23576+P63138). Description: Agonist activity at rat GABAA alpha2beta3gamma2 receptor expressed in Xenopus oocytes assessed as stimulation of GABA-induced chloride current at 1 uM incubated 30 secs prior to GABA induction measured after 15 mins by two-electrode voltage clamp assay relative to control. It is filed as cell-based. The settings on record: Oocyte. Put shortly:
as §1

Series [6] concerns the target T2, GABA A receptor alpha-2/beta-2/gamma-2 (Rattus norvegicus). The series can be described thus: Agonist activity at rat GABAA alpha2beta3gamma2 receptor expressed in Xenopus oocytes assessed as stimulation of GABA-induced chloride current at 100 nM incubated 30 secs prior to GABA induction measured after 15 mins by two-electrode voltage clamp assay relative to control. It is filed as cell-based. The settings on record: Oocyte. Put shortly: as §1

In series [7] the target is T3, GABA-A receptor; alpha-1/beta-2/gamma-2 (Rattus norvegicus) (UniProt P18508+P62813+P63138). The series can be described thus: Agonist activity at rat GABAA alpha1beta3gamma2 receptor expressed in Xenopus oocytes assessed as stimulation of GABA-induced chloride current at 1 uM incubated 30 secs prior to GABA induction measured after 15 mins by two-electrode voltage clamp assay relative to control. It is filed as cell-based. The settings on record: Oocyte. Put shortly:
as §1

The target of series [8] is T3, GABA-A receptor; alpha-1/beta-2/gamma-2 (Rattus norvegicus). The series can be described thus: Agonist activity at rat GABAA alpha1beta3gamma2 receptor expressed in Xenopus oocytes assessed as stimulation of GABA-induced chloride current at 100 nM incubated 30 secs prior to GABA induction measured after 15 mins by two-electrode voltage clamp assay relative to control. It is filed as cell-based. The settings on record: Oocyte. Put shortly:
as §1

Series [9] in a line: Metabolic stability in heat inactivated human liver microsomes assessed as compound remaining at 10 uM measured at 60 mins by LC-MS/MS analysis relative to control. It is filed as ADME, Microsome. The settings on record: read-out: Stability. Put shortly:
(§2)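 Control incubation with heat-inactivated human liver microsomes (0.5 mg protein/ml) in 100 mM phosphate pH 7.4, 37 °C, sampled at 0 and 60 min. Samples quenched in acetonitrile with internal standard and analysed by LC-MS/MS. Percent remaining is the peak-area ratio relative to 0 min ×100; duplicates.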
In general terms: Liver microsomes are a subcellular fraction often used to study metabolism.

Series [10] can be described thus: Metabolic stability in human liver microsomes assessed as compound remaining at 10 uM measured at 60 mins by LC-MS/MS analysis relative to control. The settings on record: read-out: Stability. Type of series: ADME, Microsome. Put shortly:
(§3)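 Pooled human liver microsomes (150 donors, 0.5 mg protein/ml) with 2.5 mM NADPH and 3.3 mM MgCl2 in 100 mM phosphate pH 7.4, 0.1% DMSO final, 37 °C, reaction started with microsomes. Aliquots quenched in cold acetonitrile with internal standard; LC-MS/MS in positive-ion ESI MRM mode. Percent remaining is analyte/internal-standard peak-area ratio versus 0 min ×100; duplicates.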

Series [11] can be described thus: Metabolic stability in human liver microsomes assessed as compound remaining at 10 uM measured at 30 mins by LC-MS/MS analysis relative to control. It is filed as ADME, Microsome. The settings on record: read-out: Stability. Put shortly: as §3
Series [12] is described as follows: Metabolic stability in human liver microsomes assessed as compound remaining at 10 uM measured at 15 mins by LC-MS/MS analysis relative to control. It is filed as ADME, Microsome. The settings on record: read-out: Stability. Put shortly: as §3
Series [13] is described as follows: Metabolic stability in heat inactivated human liver microsomes assessed as compound remaining at 1 uM measured at 60 mins by LC-MS/MS analysis relative to control. It is filed as ADME, Microsome. The settings on record: heat-inactivated liver microsomes, read-out: Stability. A digest of the protocol:
as §2

Series [14] relates to Liver microsomes. Description: Metabolic stability in human liver microsomes assessed as compound remaining at 1 uM measured at 60 mins by LC-MS/MS analysis relative to control. The settings on record: microsomes, 1 h, 1 µM. It is filed as ADME, Microsome. A digest of the protocol:
as §3

For series [15], the system named is Liver microsomes. The series can be described thus: Metabolic stability in human liver microsomes assessed as compound remaining at 1 uM measured at 30 mins by LC-MS/MS analysis relative to control. Type of series: ADME, Microsome. The settings on record: microsomes, 0.5 h, 1 µM. Put shortly: as §3
The nature of series [16]: Metabolic stability in human liver microsomes assessed as compound remaining at 1 uM measured at 15 mins by LC-MS/MS analysis relative to control. Type of series: ADME, Microsome. The settings on record: read-out: Stability. A digest of the protocol: as §3

Gamma-aminobutyric acid receptor subunit alpha-3 (Rattus norvegicus), sequence (P20236 whole entry): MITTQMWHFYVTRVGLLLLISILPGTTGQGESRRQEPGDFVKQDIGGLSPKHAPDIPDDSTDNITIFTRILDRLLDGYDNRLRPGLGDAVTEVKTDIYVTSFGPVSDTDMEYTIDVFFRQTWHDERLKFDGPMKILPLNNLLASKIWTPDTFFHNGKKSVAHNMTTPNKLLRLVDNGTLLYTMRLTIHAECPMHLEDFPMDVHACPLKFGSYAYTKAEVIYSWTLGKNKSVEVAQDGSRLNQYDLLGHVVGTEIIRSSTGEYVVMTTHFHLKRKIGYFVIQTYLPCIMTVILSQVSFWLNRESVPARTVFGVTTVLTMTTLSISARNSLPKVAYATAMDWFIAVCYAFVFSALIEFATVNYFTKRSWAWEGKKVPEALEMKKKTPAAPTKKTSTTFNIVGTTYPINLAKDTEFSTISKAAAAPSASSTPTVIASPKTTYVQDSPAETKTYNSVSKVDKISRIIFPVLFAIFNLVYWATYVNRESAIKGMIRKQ

As for `C#Cc1ccc2c(c1)C(c1ccccn1)=NCc1c(C(=O)NC)ncn1-2`, the Activity in series [1] came to 182%; in [2] it was 122%; in [3] it was 376%; in [4], 163%; in series [5], 226%; in series [6], 140%. Further, the values for the Activity in [7] and in [8] were 171% and 117%, respectively. The remaining at 1 h, 10 µM in series [9] and in [10] was 110% throughout. Further, in series [11], the remaining at 0.5 h, 10 µM turned out to be 106%. Also, the remaining at 0.25 h, 10 µM in [12] amounted to 104%. Further, in series [13], the remaining at 1 h, 1 µM was 110%. Further, the values for the Stability in the series with Liver microsomes [14] and in the series with Liver microsomes [15] were 136.4% and 126%, respectively. The remaining at 0.25 h, 1 µM in series [16] is 109%.

The record behind these values is ChEMBL document CHEMBL2331169, “Search for α3β₂/₃γ2 subtype selective ligands that are stable on human liver microsomes” (Bioorg Med Chem, 2013).
